Screening results as filed in PubChem.
This is a sample that favours compounds with a hit; in the whole collection about 1.3% have one here.
RAD54 inh = blocks human RAD54 Holliday junction branch migration | Q92698 | FAM/BHQ fluorescence | inhibition, % at 10.4 µM | actives 0.14% (n = 360,000) | AID 602329;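 active = mean normalized replicate activity at least 40 and at least half of replicates scoring 40 or more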;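 note: inhibitors cause a drop in the FAM fluorescence signal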
Target sequence (Q92698 whole entry, looked up): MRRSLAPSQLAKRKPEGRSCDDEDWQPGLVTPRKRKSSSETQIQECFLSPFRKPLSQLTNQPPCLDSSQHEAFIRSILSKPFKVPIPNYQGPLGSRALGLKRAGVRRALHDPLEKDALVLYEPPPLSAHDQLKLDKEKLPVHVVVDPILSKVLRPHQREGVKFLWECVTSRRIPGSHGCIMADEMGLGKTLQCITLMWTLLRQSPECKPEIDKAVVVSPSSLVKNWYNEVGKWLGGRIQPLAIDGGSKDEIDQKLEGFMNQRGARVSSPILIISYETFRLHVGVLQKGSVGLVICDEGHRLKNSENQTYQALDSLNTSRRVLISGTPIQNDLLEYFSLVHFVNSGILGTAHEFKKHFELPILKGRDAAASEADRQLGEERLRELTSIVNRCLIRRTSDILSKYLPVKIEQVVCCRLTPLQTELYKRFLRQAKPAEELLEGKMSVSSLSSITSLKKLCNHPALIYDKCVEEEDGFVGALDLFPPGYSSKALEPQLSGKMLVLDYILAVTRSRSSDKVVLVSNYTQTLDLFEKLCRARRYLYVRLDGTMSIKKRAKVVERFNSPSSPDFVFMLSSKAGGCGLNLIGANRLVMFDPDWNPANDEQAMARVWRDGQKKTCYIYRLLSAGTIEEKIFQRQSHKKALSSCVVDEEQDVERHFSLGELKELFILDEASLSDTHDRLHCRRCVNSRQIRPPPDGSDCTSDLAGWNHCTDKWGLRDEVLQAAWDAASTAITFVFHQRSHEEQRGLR
RAD52 anneal inh = blocks human RAD52 DNA annealing; P43351; recombinant RAD52 DNA annealing, FRET fluorescence; inhibition, % at 18.7 µM; actives 0.46% (n = 360,000); AID 651710;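 active = every replicate showing at least 50% inhibition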
FN deposit inh = fibronectin deposition inhibition; AH1F fibroblasts, Alexa488-fibronectin deposition fluorescence, overnight; inhibition, % at 12.6 µM; actives 0.086% (n = 350,000); AID 743247;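 active = mean inhibition across replicates of 30% or more, regardless of how many single replicates reach that level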
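Assay system: AH1F fibroblasts / Quantity: 10000 cells per well / Medium: DMEM plus 2% serum, read in PBS / Reagent: labelled fibronectin 24 nM / Dosing: single dose, pinned / Times: 1 h cell attachment, overnight exposure to compound and label / Signal: fluorescence, ex 485 nm, em 525 nm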
PAX8 inh HTS = inhibitors of PAX8 transcriptional activity in RMG-I cells; actives 1.2% (n = 360,000); RMG-I TPO-luciferase reporter, SteadyGlo, 24 h; inhibition, % at 12.6 µM;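 active = mean replicate inhibition at least 60% with every replicate also reaching 60%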;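 note: luciferase light reporting Pax8 driven TPO promoter activity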
Large screens that a line does not name were inactive; ! = not confirmed by another sample.

Cc1ccc2oc(=O)c3cc(C(=O)NCCCN4CC(C)CC(C)C4)sc3c2c1 (centres undefined)	none
C=C1CC2C3CC[C@@]4(OCOC45COCO5)[C@@]3(C)C(O)CC2[C@@]2(C)CCC(=O)C=C12 (some centres undefined)	PAX8 inh HTS 64 (no result: RAD52 anneal inh)
Cc1ccc(/C=N/NC(=O)c2ccc(OC3CCCC3)cc2)o1	none
CCOc1ccccc1CNC(=O)C1CCN(c2nnc(C)c3c(C)n(-c4ccc(C)cc4)nc23)CC1	PAX8 inh HTS 79
CCCCC(=O)NC(c1ccco1)c1cc(Cl)c2cccnc2c1O (centres undefined)	none (no result: RAD54 inh)
C[C@H]1CCCCO[C@H](CN(C)Cc2ccc(C(F)(F)F)cc2)[C@@H](C)CN([C@@H](C)CO)C(=O)c2cc(NS(=O)(=O)c3ccc(F)cc3)ccc2O1	PAX8 inh HTS 89
C=CCNC(=O)[C@H]1[C@@H]2C(=O)O[C@@H](c3ccccc3)[C@@H](c3ccccc3)N2[C@@H](c2ccc(OCCO)cc2)[C@]12C(=O)N(C(=O)OCCOC)c1ccc(C#Cc3ccc(OC)cc3)cc12	none (no result: FN deposit inh)
O=C(C[C@H]1C[C@@H]2c3cc(NS(=O)(=O)c4ccc(F)cc4)ccc3O[C@@H]2[C@@H](CO)O1)N1CCc2ccccc2C1	PAX8 inh HTS 87
COc1ccc(CCN2C(=O)CSC2=S)cc1OC	PAX8 inh HTS 90
CC(=O)NC(c1ccc(C)cc1)c1cc(Cl)c2cccnc2c1O (centres undefined)	none
CC(C)c1cc(Cn2c3ccccc3c(=O)n2C(C)Cn2cc(-c3ccc(C(C)(C)C)cc3)nn2)on1 (centres undefined)	none (no result: RAD54 inh)
COc1ccc2ccccc2c1/C=N/NC(=O)c1cccc(Br)c1	none (no result: RAD54 inh)
C[C@H]1CCCCO[C@H](CN(C)S(=O)(=O)c2ccccc2)[C@@H](C)CN([C@@H](C)CO)C(=O)c2cc(NS(=O)(=O)c3ccccc3)ccc2O1	none
Cc1ccc(S(=O)(=O)N2CC3(C)CN(S(=O)(=O)c4ccc(C)cc4)CC(C)(C2)C3O)cc1 (centres undefined)	none (no result: PAX8 inh HTS)
COc1cccc(CNC(=O)CCc2nnc3ccc(NCCCN4CCCC4=O)nn23)c1	FN deposit inh 30.0
Cc1noc(C)c1S(=O)(=O)Nc1ccc2c(c1)C(=O)N([C@@H](C)CO)C[C@@H](C)[C@H](CN(C)C(=O)Nc1ccc(C(F)(F)F)cc1)OCCCC[C@@H](C)O2	PAX8 inh HTS 66 (no result: FN deposit inh)
Cc1cc(C)c2c(N)c(C(=O)Nc3ncc(C)s3)sc2n1	PAX8 inh HTS 104 (no result: RAD52 anneal inh)
Oc1cccc2cc(Nc3ccccc3)cnc12	PAX8 inh HTS 94
Oc1cc(Nc2ccccc2)cc2cccnc12	PAX8 inh HTS 96 (no result: FN deposit inh)
COc1ccccc1NC(=O)N(C)C[C@@H]1OCc2ccccc2-c2c(n(C)c3ccccc23)C(=O)N([C@H](C)CO)C[C@@H]1C	none
COc1cccc(CCNC(=O)c2cc(COc3ccc(C)c(C)c3)on2)c1OC	none
O=C(NCc1ccccc1Cl)C1(S(=O)(=O)c2ccc(Cl)cc2)CC1	none
C[C@@H]1CCCCO[C@H](CN(C)Cc2ccc(C(=O)O)cc2)[C@@H](C)CN([C@H](C)CO)C(=O)c2cc(NS(=O)(=O)c3ccc(F)cc3)ccc2O1	none (no result: FN deposit inh)
CCO[C@@H]1OC(C(=O)N2CCN(Cc3ccccc3)CC2)=C[C@H](c2cn(C(C)=O)c3ccccc23)[C@H]1CCCO	none
Cc1noc(C)c1NC(=O)Nc1cccc2c1O[C@H](CN(C)Cc1ccc(C(F)(F)F)cc1)[C@@H](C)CN([C@@H](C)CO)C2=O	none (no result: FN deposit inh)
Cc1ccc(S(=O)(=O)N(C)C[C@H]2OCCCC[C@H](C)Oc3ccc(NS(=O)(=O)c4ccc(F)cc4)cc3C(=O)N([C@H](C)CO)C[C@@H]2C)cc1	PAX8 inh HTS 80
CCOc1ccc(Nc2nc(N)nc(CN3CCN(c4ccccc4F)CC3)n2)cc1	none
COCCCNc1nc(N)c([N+](=O)[O-])c(Nc2cc(OC)ccc2OC)n1	none
CCOc1ccc(-n2c(-c3ccccc3)c[n+]3c2CCCCC3)cc1	PAX8 inh HTS 86.0 (no result: RAD54 inh)
CCS(=O)(=O)N1CC2(C1)[C@@H](c1ccccc1)[C@@H](CO)N2CC1CCCC1	none (no result: RAD54 inh, FN deposit inh)
CC(=O)N(C1=C(Cl)C(=O)c2ccccc2C1=O)C1CCCCC1	FN deposit inh 79.7, PAX8 inh HTS 99.5
O=C(Nc1cccc(-c2cnc3ccccc3n2)c1)c1ccccc1	none (no result: RAD52 anneal inh, PAX8 inh HTS)
COc1cccc(-c2nc(CS(=O)(=O)CC(=O)NCc3ccc4c(c3)OCO4)c(C)o2)c1	none
C[C@H]1CCCCO[C@H](CN(C)C(=O)Nc2cccc3ccccc23)[C@@H](C)CN([C@@H](C)CO)C(=O)c2cc(NS(=O)(=O)c3ccc(F)cc3)ccc2O1	PAX8 inh HTS 87
O=C(Nc1nc2cc3c(cc2s1)OCCO3)C1=COCCO1	PAX8 inh HTS 94.0
O=C1C=CC2(C=C1)O[C@H](Cc1ccccc1)[C@@H](Cc1ccccc1)O2	FN deposit inh 41.4, PAX8 inh HTS 121.3 (no result: RAD54 inh)
C[C@@H]1CCCCO[C@H](CN(C)C(=O)C2CCCCC2)[C@@H](C)CN([C@H](C)CO)C(=O)c2cc(NC(=O)Nc3cccc4ccccc34)ccc2O1	none (no result: FN deposit inh)
COc1ccc(-n2cc(-c3ccc(OC(F)F)cc3)[n+]3c2CCCCC3)cc1	PAX8 inh HTS 86.3 (no result: RAD54 inh, FN deposit inh)
C[C@@H]1CCCCO[C@@H](CN(C)C(=O)Nc2cccc3ccccc23)[C@H](C)CN([C@H](C)CO)C(=O)c2cc(NS(=O)(=O)c3ccc(F)cc3)ccc2O1	PAX8 inh HTS 93
COc1ccc(-c2ccc(C3[C@@H]4CN(C(=O)Nc5ccccc5F)C[C@H]3N4)cc2)cc1 (some centres undefined)	none (no result: RAD54 inh)
COc1ccccc1-c1ccc([C@H]2[C@@H](CO)N3CCCCN(C(=O)c4cccnc4)C[C@H]23)cc1	none
C[C@H]1CN([C@@H](C)CO)C(=O)Cc2cc(NC(=O)Cc3ccccc3)ccc2O[C@H]1CN(C)Cc1ccc(C(=O)Nc2ccccc2N)cc1	none (no result: RAD54 inh, FN deposit inh)
COc1cc(-c2cnc3c(NC(C)=O)cc(-c4cccc(C(=O)NCCO)c4)cn23)cc(OC)c1OC	none
CN(C)c1ccc(NC(=S)NCC2CCCO2)cc1 (centres undefined)	PAX8 inh HTS 65 (no result: RAD54 inh)
C=CCNC(=O)[C@@H]1[C@H]2C(=O)O[C@H](c3ccccc3)[C@H](c3ccccc3)N2[C@H](c2ccccc2OCCO)[C@@]12C(=O)N(C(=O)OCCOC)c1ccc(C#CC3(O)CCCCCC3)cc12	PAX8 inh HTS 71 (no result: FN deposit inh)
Cc1noc(C)c1S(=O)(=O)N(C)C[C@H]1OCCCC[C@@H](C)Oc2ccc(NS(=O)(=O)c3ccc(Cl)cc3)cc2C(=O)N([C@@H](C)CO)C[C@H]1C	PAX8 inh HTS 76 (no result: FN deposit inh)
COc1cccc(S(=O)(=O)Nc2ccc3c(c2)[C@H]2C[C@H](CC(=O)NCc4ccc(Cl)cc4)O[C@@H](CO)[C@H]2O3)c1	none (no result: FN deposit inh)
COc1ccc([Si](C)(C)[C@@H]2[C@@H](CCO)O[C@]3(C(=O)N(c4ccccc4)c4ccccc43)[C@H]2C)cc1	PAX8 inh HTS 93 (no result: FN deposit inh)
C(#Cc1ccccc1)C[N+]1(CC#Cc2ccccc2)CCCC1	none
CCCCNC(=O)C[C@H]1C[C@@]2(C(=O)OC)C(=C[C@H](C(C)(C)C)O[C@@H]2C)N(CCC2=CCCCC2)C1=O	none (no result: RAD54 inh)
COc1ccc(NC(=O)Nc2ccc3c(c2)[C@@H]2C[C@@H](CC(=O)N4CCc5ccccc5C4)O[C@@H](CO)[C@@H]2O3)cc1	none
CC(=O)N1CCc2c(sc(NC(=O)c3ccc([N+](=O)[O-])o3)c2C#N)C1	PAX8 inh HTS 96.3
CCCN(C(=O)COC(=O)CCOc1ccccc1)c1c(N)n(Cc2ccccc2)c(=O)[nH]c1=O	none (no result: FN deposit inh)
CCc1ccc(C(=O)Nc2nc3ccccc3[nH]2)cc1	PAX8 inh HTS 76
CCCC(=O)NC(c1ccccc1)c1ccc2cccnc2c1O (centres undefined)	PAX8 inh HTS 78.8
COc1cccc(OC)c1C(=O)Nc1cccc(-c2ccc3nncn3n2)c1	none
C=CCNC(=O)[C@H]1[C@@H]2C(=O)O[C@@H](c3ccccc3)[C@@H](c3ccccc3)N2[C@@H](c2ccccc2OCCO)[C@]12C(=O)Nc1ccc(C#CC3(O)CCCCCC3)cc12	PAX8 inh HTS 99 (no result: FN deposit inh)
